Source: publication PMC7610535 (Nature chemical biology, 2020)
Positions count from the first letter of the chain named. pEC50, pKd: −log10 of the molar value.

What was measured:
[1] = biological target: T1, AURORA-A (Homo sapiens, UniProt O14965); experiment: AURORA-A-NanoLuc target engagement assay; format: binding
T1 sequence (O14965 1-403): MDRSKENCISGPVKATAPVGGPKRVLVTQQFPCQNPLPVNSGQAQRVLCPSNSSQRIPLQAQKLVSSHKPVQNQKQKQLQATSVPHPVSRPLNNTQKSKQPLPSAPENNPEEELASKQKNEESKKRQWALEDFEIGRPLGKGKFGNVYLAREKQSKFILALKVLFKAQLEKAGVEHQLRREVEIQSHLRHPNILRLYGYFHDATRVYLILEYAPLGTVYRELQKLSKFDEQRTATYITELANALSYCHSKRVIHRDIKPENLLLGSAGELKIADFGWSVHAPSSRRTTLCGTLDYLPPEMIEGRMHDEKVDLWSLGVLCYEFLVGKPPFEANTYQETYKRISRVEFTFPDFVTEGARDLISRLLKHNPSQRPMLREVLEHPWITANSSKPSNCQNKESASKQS

[2] = biological target: AURORA-B (Homo sapiens, UniProt Q96GD4); experiment: AURORA-B-NanoLuc target engagement assay; format: binding; settings: AURORA-B EC50 (µM), HEK293 cells, energy transfer probe, 2 hours, mean ± s.e.m, n = 2
Sequence of AURORA-B (Q96GD4 whole entry): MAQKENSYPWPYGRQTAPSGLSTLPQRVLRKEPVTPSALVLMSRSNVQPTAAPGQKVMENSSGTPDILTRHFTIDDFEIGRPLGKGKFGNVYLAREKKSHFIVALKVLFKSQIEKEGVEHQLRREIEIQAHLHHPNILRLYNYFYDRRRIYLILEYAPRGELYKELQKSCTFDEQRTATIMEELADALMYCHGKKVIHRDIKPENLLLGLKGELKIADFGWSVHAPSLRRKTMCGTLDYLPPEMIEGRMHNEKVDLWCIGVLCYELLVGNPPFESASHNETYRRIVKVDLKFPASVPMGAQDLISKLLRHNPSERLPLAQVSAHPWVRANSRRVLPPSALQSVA

[3] = biological target: T1, AURORA-A; experiment: Immunoblot of AURORA-A in compound-treated MV4-11 cells; format: cell-based; settings: 6 hours
[4] = biological target: T1, AURORA-A; experiment: HiBiT assay: AURORA-A levels based on luciferase measurements in MV4-11 cells; format: cell-based
Method in brief: (§1)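 HiBiT-tagged wild-type or mutant AURORA-A was expressed stably in MV4-11 cells (infected twice, 24 h apart, selected 72 h after infection). Cells were exposed to serial dilutions of the test compound for 6 h and lysed with lytic detection reagent containing the LgBiT fragment. Luminescence was then read. DC50 and DCmax were derived from the concentration–response data.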

[5] = tested on: AURORA-A mRNA; experiment: Quantitative real-time PCR of AURORA-A mRNA in MV4-11 cells; format: cell-based, human; settings: 0.1 µM
Method in brief: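 MV4-11 cells were exposed for 6 h, and RNA and protein were isolated in parallel. AURORA-A mRNA was measured by RT-qPCR and normalised to DMSO-treated control cells; bars are means of technical replicates.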

[6] = tested on: MV4-11 cells; experiment: Quantitative SILAC mass spectrometry: relative protein abundance in MV4-11 cells; format: cell-based, human; settings: 0.1 µM
[7] = biological target: CEREBLON thalidomide-binding domain (TBD) (Homo sapiens, UniProt Q96SW2); experiment: Isothermal titration calorimetry, CEREBLON-TBD into JB170
Sequence of CEREBLON thalidomide-binding domain (TBD) (Q96SW2 320-428): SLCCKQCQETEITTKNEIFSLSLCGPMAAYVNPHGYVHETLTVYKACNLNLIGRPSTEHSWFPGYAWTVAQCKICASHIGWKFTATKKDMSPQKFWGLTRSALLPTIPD

[8] = biological target: AURORA-A-CEREBLON complex (Homo sapiens, UniProt O14965+Q96SW2); experiment: HA immunoprecipitation of AURORA-A, co-precipitated CEREBLON; format: binding; settings: MV4-11 cell extracts, 0.5 µM degrader
Sequence of AURORA-A-CEREBLON complex (Q96SW2 whole entry, one chain of several): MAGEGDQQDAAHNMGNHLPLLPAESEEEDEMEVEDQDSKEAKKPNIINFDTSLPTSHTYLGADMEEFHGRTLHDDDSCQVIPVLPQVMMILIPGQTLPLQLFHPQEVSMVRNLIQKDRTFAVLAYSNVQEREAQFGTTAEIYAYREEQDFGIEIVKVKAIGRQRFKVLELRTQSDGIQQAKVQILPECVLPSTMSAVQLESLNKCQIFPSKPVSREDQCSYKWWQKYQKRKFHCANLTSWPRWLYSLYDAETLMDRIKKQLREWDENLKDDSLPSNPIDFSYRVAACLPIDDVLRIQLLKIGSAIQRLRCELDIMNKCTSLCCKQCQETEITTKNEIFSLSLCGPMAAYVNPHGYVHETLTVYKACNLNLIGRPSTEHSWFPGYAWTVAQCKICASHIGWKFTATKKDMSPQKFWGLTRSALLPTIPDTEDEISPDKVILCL
Sequence of AURORA-A-CEREBLON complex (Q16531 whole entry partner, one chain of several): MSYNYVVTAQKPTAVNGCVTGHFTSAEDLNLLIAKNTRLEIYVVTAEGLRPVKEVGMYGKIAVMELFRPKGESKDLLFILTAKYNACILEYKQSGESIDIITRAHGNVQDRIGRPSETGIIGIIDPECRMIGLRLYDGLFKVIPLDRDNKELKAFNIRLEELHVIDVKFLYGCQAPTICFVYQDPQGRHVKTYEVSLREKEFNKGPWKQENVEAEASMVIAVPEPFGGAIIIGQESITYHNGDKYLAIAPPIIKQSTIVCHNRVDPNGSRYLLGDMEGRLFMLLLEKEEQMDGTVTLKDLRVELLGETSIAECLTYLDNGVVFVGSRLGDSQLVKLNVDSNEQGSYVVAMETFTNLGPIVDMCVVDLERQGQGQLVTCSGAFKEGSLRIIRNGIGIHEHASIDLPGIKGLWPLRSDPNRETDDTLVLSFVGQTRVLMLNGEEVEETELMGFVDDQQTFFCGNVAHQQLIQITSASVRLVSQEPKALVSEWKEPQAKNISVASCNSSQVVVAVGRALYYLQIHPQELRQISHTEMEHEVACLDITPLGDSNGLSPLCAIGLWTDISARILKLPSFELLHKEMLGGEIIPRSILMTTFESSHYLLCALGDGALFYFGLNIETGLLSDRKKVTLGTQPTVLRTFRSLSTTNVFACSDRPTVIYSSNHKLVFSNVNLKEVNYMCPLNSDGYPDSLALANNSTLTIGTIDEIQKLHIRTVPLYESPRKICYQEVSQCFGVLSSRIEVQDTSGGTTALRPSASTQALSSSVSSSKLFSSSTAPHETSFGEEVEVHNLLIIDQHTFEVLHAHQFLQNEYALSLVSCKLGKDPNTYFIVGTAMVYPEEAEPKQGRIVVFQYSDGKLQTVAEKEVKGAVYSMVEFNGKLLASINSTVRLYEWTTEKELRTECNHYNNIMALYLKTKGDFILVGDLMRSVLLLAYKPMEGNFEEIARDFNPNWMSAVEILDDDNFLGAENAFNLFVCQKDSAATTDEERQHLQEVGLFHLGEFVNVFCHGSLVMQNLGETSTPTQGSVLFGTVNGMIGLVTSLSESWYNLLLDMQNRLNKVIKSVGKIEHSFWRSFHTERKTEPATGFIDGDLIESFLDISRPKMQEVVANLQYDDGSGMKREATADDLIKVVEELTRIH

[9] = alamarBlue cell viability assay, MV4-11 cells; format: cell-based; settings: human
Method in brief: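 MV4-11 cells (6 x10^3 per well) were exposed for various times, with compound refreshed every 24 h. Viability was read with alamarBlue HS reagent as fluorescence (excitation 550 nm, emission 600 nm).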

[10] = biological target: T2, AURORA-A^Imut (Homo sapiens, UniProt O14965, A267W/E239R/F157E/I158E/I57V/K153E/K156E/K224E/P191W/R137E/R189E/R375E/S266W); experiment: Depletion of AURORA-A interface mutant in MV4-11 cells; format: cell-based; settings: 12 mutated amino acids in the presumed interface with CEREBLON
T2 sequence (O14965 1-403 I57V/R137E/K153E/K156E/F157E/I158E/R189E/P191W/K224E/E239R/S266W/A267W/R375E): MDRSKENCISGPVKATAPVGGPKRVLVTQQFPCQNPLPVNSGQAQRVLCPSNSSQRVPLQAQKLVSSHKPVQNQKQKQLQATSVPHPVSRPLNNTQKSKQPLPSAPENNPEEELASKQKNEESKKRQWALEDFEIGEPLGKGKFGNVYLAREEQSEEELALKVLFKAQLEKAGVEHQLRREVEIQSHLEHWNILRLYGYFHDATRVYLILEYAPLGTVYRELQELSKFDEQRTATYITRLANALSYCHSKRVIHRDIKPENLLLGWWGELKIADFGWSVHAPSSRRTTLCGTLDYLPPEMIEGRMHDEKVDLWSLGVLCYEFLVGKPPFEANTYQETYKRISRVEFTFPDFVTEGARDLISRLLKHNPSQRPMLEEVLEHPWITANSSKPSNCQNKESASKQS
Method in brief: as §1

[11] = biological target: AURORA-A^K162R (Homo sapiens, UniProt O14965+Q96SW2, I57V/K162R); experiment: Immunoblot of HA-tagged kinase-dead AURORA-A^K162R; format: cell-based; settings: 1 µM, 18 hours
Sequence of AURORA-A^K162R (O14965 whole entry I57V/K162R): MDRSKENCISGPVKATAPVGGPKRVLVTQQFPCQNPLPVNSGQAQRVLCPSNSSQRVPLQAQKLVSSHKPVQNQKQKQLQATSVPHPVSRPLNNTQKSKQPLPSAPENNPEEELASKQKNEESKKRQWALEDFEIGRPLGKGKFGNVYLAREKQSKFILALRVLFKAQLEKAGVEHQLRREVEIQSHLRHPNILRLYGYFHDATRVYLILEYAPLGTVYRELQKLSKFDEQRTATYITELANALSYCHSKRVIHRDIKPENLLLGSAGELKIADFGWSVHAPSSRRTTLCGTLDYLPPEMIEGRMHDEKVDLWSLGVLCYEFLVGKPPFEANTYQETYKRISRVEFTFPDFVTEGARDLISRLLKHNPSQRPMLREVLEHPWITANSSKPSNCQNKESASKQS
Sequence of AURORA-A^K162R (Q96SW2 whole entry): as the sequence (Q96SW2 whole entry, one chain of several) above
Sequence of AURORA-A^K162R (Q16531 whole entry partner): as the sequence (Q16531 whole entry partner, one chain of several) above

[12] = biological target: T3, AURORA-A^T217D (Homo sapiens, UniProt O14965, T217D); experiment: Immunoblot of HA-tagged AURORA-A^T217D in IMR5 cells; format: cell-based; settings: 24 hours
T3 sequence (O14965 1-403 T217D): T1 sequence (O14965 1-403) with T217D
Method in brief: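 IMR5 cells expressing HA-tagged AURORA-A T217D or wild-type AURORA-A were exposed to graded concentrations for 24 h. RIPA lysates (20 min, 4 °C) were cleared and BCA-quantified. Equal protein was resolved by Bis-Tris PAGE and transferred to PVDF. Membranes were blocked 1 h in 5% milk/TBS-T and probed for HA-tagged AURORA-A overnight at 4 °C.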

[13] = biological target: AURORA-B^E162T (Homo sapiens, UniProt Q96GD4, E161T); experiment: Immunoblot of HA-tagged AURORA-B swap mutant in MV4-11 cells; format: cell-based; settings: 6 hours
Sequence of AURORA-B^E162T (Q96GD4 1-345 isoform Q96GD4-5 E162T): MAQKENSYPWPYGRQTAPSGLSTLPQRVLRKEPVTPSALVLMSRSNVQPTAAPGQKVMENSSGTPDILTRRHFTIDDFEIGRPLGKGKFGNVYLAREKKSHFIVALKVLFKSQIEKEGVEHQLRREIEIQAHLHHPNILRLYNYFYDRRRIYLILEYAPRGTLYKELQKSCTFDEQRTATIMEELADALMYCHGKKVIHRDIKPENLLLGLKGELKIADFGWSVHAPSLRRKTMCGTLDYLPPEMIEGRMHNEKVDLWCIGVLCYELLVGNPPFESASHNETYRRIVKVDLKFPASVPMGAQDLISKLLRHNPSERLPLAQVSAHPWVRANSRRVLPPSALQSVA

[14] = biological target: AURORA-B^R160L,E162T,K165R (Homo sapiens, UniProt Q96GD4, E161T/K164R/R159L); experiment: Immunoblot of HA-tagged AURORA-B swap mutant x3 in MV4-11 cells; format: cell-based; settings: 6 hours
Sequence of AURORA-B^R160L,E162T,K165R (Q96GD4 1-345 isoform Q96GD4-5 R160L/E162T/K165R): as the sequence (Q96GD4 1-345 isoform Q96GD4-5 E162T) above, with R160L, K165R counted along it

pEC50 [1]: 6.71 | difference of affinities for AURORA-A and AURORA-B ([1]; AURORA-A vs AURORA-B, depending on experimental conditions (BRET, Kinobeads)): 3- to 50 fold | EC50 [2]: 1.4 µM | reduction of AURORA-A levels (in words) ([3]; 10 nM): reduced AURORA-A levels modestly | reduction of AURORA-A levels (in words) ([3]; 100 nM and 1 µM): substantial degradation | degrader activity on co-incubation with alisertib or thalidomide [3]: abolished its degrader activity | depletion of AURORA-A under proteasomal inhibition by MG132 ([3]; MG132 10 µM): completely blocked | depletion of AURORA-A under inhibition of cullin neddylation by MLN4924 ([3]; MLN4924 3 µM): completely blocked | concentration of maximal depletion of AURORA-A (DCmax) ([4]; HiBiT-AURORA-A, 6 hours): 300 nM | concentrations ineffective in depleting AURORA-A (Hook effect) ([4]; immunoblot and luminescence assays): ≥ 10 µM | pKd [7]: 5.16 | CEREBLON co-precipitation with HA-tagged AURORA-A [8]: efficient CEREBLON co-precipitation | JB170-mediated depletion of AURORA-A^Imut [10]: not depleted | JB170-mediated depletion of AURORA-A^T217D [12]: largely abrogated | JB170-mediated degradation of AURORA-B^E162T with respect to AURORA-A [13]: strongly attenuated | JB170-mediated degradation of AURORA-B^R160L,E162T,K165R with respect to AURORA-A [14]: strongly attenuated
Structure (SMILES): COc1cc(Nc2ncc3c(n2)-c2ccc(Cl)cc2C(c2c(F)cccc2OC)=NC3)ccc1C(=O)NCCOCCOCCNC(=O)COc1cccc2c1C(=O)N(C1CCC(=O)NC1=O)C2=O (stereo not drawn) [JB170]
AURORA-A mRNA levels [5]: not reduced | destabilization of CEREBLON neosubstrates (GSPT1, CSNK1A1, ZFP91, IZKF1/3) ([6]; 6 hours): none was destabilized | depletion of other proteins (p<0.05, log2FC<-1) ([6]; 6 hours, 4,259 proteins, including AURORA-B): no additional protein was depleted | viability at 72 h, 1 µM [9]: 32% | depletion of AURORA-A^K162R [11]: depleted by JB170 to a similar degree as the unmutated protein
